Assay results taken from ChEMBL document CHEMBL1938314, “Electrochemical and spectroscopic investigations of isoniazide and its analogs with ds.DNA at physiological pH: evaluation of biological activities” (Eur J Med Chem, 2012).
In brackets after ≈: the same amount, converted by molar mass. Activity calls are given as the source filed them. The rule behind the calls is not given here.

Assays:
Nucleic Acid [1] = assay: Binding affinity to chicken blood dsDNA assessed as hyperchromic effect at 1.1 x 10 '-4 M at pH 4.7 by UV-spectroscopy; type: nucleic-acid assay; details: Gallus gallus
Outline: (§1)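 Chicken blood DNA (A260/A280 >1.8) quantified at 260 nm (ε 6600). Compound held at 1.1 × 10^-4 M; DNA titrated 10–50 µM in acetate pH 4.7 or phosphate pH 7.4 buffer at 37 °C; UV absorbance recorded. Kb taken as intercept/slope of A0/(A−A0) vs 1/[DNA] (Benesi–Hildebrand); ΔG = −RTlnKb.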

Nucleic Acid [2] = assay: Binding affinity to chicken blood dsDNA assessed as hyperchromic effect at 1.1 x 10 '-4 M at pH 7.4 by UV-spectroscopy; type: nucleic-acid assay; details: Gallus gallus; outline: as §1
Nucleic Acid [3] = assay: Binding affinity to chicken blood dsDNA at pH 4.7 by UV-spectroscopy; type: nucleic-acid assay; details: Gallus gallus; outline: as §1
Nucleic Acid [4] = assay: Binding affinity to chicken blood dsDNA at pH 7.4 by UV-spectroscopy; type: nucleic-acid assay; details: Gallus gallus; outline: as §1
Nucleic Acid [5] = assay: Binding affinity to chicken blood dsDNA at pH 4.7 by cyclic voltammetry; type: nucleic-acid assay; details: Gallus gallus
Outline: (§2)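 Cyclic voltammetry at glassy carbon electrode vs SCE. Compound 1 mM in acetate pH 4.7 or phosphate pH 7.4 buffer at 37 °C, argon-purged 10–15 min. Scanned −1 to +1.5 V at 100 mV/s before and after chicken blood DNA (10–50 µM final). Peak current decrease and Ep shift recorded; Kb derived from current decrease.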

Nucleic Acid [6] = assay: Binding affinity to chicken blood dsDNA at pH 7.4 by cyclic voltammetry; type: nucleic-acid assay; details: Gallus gallus; outline: as §2
[7] = tested on: Bordetella bronchiseptica; assay: Antibacterial activity against Bordetella bronchiseptica ATCC 10580 after 24 hrs by agar well diffusion method; type: functional; details: ATCC 10580, 24 h
Outline: (§3)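 MIC by agar well diffusion with serial dilutions. Strains grown in LB at 37 °C for 24 h. 0.75 ml broth culture mixed into 75 ml nutrient agar and poured; 8 mm wells cut, filled with test sample in DMSO. Plates incubated 37 °C for 24 h. DMSO served as negative control, roxithromycin and cefixime as positive controls.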

Klebsiella aerogenes [8] = assay: Antibacterial activity against Enterobacter aerogenes ATCC 13048 after 24 hrs by agar well diffusion method; type: functional; details: ATCC 13048, 24 h; outline: as §3
Salmonella typhi [9] = assay: Antibacterial activity against Salmonella typhi ATCC 6539 after 24 hrs by agar well diffusion method; type: functional, Salmonella enterica subsp. enterica serovar Typhi; details: Salmonella enterica, ATCC 6539, 24 h
Escherichia coli [10] = assay: Antibacterial activity against Escherichia coli ATCC 15224 after 24 hrs by agar well diffusion method; type: functional; details: ATCC 15224, 24 h; outline: as §3
Micrococcus luteus [11] = assay: Antibacterial activity against Micrococcus luteus ATCC 10240 after 24 hrs by agar well diffusion method; type: functional; details: ATCC 10240, 24 h; outline: as §3
Staphylococcus aureus [12] = assay: Antibacterial activity against Staphylococcus aureus ATCC 6538 after 24 hrs by agar well diffusion method; type: functional; details: ATCC 6538, 24 h; outline: as §3
[13] = tested on: Bordetella bronchiseptica; assay: Antibacterial activity against Bordetella bronchiseptica ATCC 10580 at 1 mg/ml after 24 hrs by agar well diffusion method; type: functional; details: for zone of inhibition at 1000 µg/mL: ATCC 10580, 24 h, read-out: DIZ
Outline: (§4)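 Agar well diffusion. Strains grown in LB at 37 °C for 24 h; 0.75 ml broth culture seeded into 75 ml nutrient agar. 8 mm wells received 100 µl of sample at 1 mg/ml in DMSO. Incubated 37 °C for 24 h; inhibition zone diameter measured in mm. DMSO negative control; roxithromycin and cefixime (1 mg/ml) positive controls.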

Klebsiella aerogenes [14] = assay: Antibacterial activity against Enterobacter aerogenes ATCC 13048 at 1 mg/ml after 24 hrs by agar well diffusion method; type: functional; details: for zone of inhibition at 1000 µg/mL: ATCC 13048, 24 h, read-out: DIZ; outline: as §4
Salmonella typhi [15] = assay: Antibacterial activity against Salmonella typhi ATCC 6539 at 1 mg/ml after 24 hrs by agar well diffusion method; type: functional, Salmonella enterica subsp. enterica serovar Typhi; details: for zone of inhibition at 1000 µg/mL: Salmonella enterica, ATCC 6539, 24 h, read-out: DIZ; for diameter of the inhibition zone (DIZ): Salmonella enterica subsp. enterica serovar Typhi
Outline: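 Agar well diffusion. S. typhi ATCC 6539 grown in LB at 37 °C for 24 h, 0.75 ml broth culture seeded into 75 ml nutrient agar. 8 mm wells received 100 µl of sample at 1 mg/ml in DMSO. Plates incubated 37 °C for 24 h and inhibition zone diameter measured in mm. DMSO as negative control; roxithromycin and cefixime (1 mg/ml) as positive controls.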

Escherichia coli [16] = assay: Antibacterial activity against Escherichia coli ATCC 15224 at 1 mg/ml after 24 hrs by agar well diffusion method; type: functional; details: for zone of inhibition at 1000 µg/mL: ATCC 15224, 24 h, read-out: DIZ; outline: as §4
Micrococcus luteus [17] = assay: Antibacterial activity against Micrococcus luteus ATCC 10240 at 1 mg/ml after 24 hrs by agar well diffusion method; type: functional; details: for zone of inhibition at 1000 µg/mL: ATCC 10240, 24 h, read-out: DIZ; outline: as §4
Staphylococcus aureus [18] = assay: Antibacterial activity against Staphylococcus aureus ATCC 6538 at 1 mg/ml after 24 hrs by agar well diffusion method; type: functional; details: for zone of inhibition at 1000 µg/mL: ATCC 6538, 24 h, read-out: DIZ; outline: as §4
Nucleic Acid [19] = assay: Antioxidant activity against OH-radical-induced oxidative Escherichia coli pBR322 damage at 10 to 100 ug/ml incubated for 1 hr in dark by agarose gel electrophoresis; type: nucleic-acid assay
Outline: (§5)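 pBR322 plasmid diluted in 50 mM phosphate buffer. 15 µl reactions held diluted plasmid, test compound (1000, 100 or 10 µg/ml), 2 mM FeSO4 and 30% H2O2. Incubated 37 °C for 1 h in dark. Controls: plasmid plus FeSO4/H2O2, and untreated plasmid. Run on 1% agarose in TBE, ethidium bromide stained; supercoiled band intensity compared with control.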

Nucleic Acid [20] = assay: Enhancement of OH-radical-induced oxidative Escherichia coli pBR322 damage at 1000 ug/ml incubated for 1 hr in dark by agarose gel electrophoresis; type: nucleic-acid assay; outline: as §5
Artemia = assay: Cytotoxicity against brine shrimps after 24 hr; type: functional; details: read-out: LD50 (the source's name)
Outline: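 Brine shrimp lethality. Artemia salina hatched 48 h at room temperature in aerated artificial sea water (sea salt 38 g/l). Ten active nauplii per vial in 5 ml sea water with compound at 10, 100 and 1000 µg/ml final. Survivors counted after 24 h, run in triplicate. LD50 derived by Finney analysis.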

Nucleic Acid [21] = assay: Binding affinity to chicken blood dsDNA assessed as shift in Ep/mv at 1 x 10 '-3 M at pH 4.7 by cyclic voltammetry; type: nucleic-acid assay; details: Gallus gallus; outline: as §2
Nucleic Acid [22] = assay: Binding affinity to chicken blood dsDNA assessed as shift in Ep/mv at 1 x 10 '-3 M at pH 7.4 by cyclic voltammetry; type: nucleic-acid assay; details: Gallus gallus; outline: as §2
Nucleic Acid [23] = assay: Binding affinity to chicken blood dsDNA assessed as decrease in current at 1 x 10 '-3 M at pH 4.7 by cyclic voltammetry; type: nucleic-acid assay; set-up: scale not given: the % may be the effect or the level left; details: Gallus gallus; outline: as §2
Nucleic Acid [24] = assay: Binding affinity to chicken blood dsDNA assessed as decrease in current at 1 x 10 '-3 M at pH 7.4 by cyclic voltammetry; type: nucleic-acid assay; set-up: scale not given: the % may be the effect or the level left; details: Gallus gallus; outline: as §2
Nucleic Acid [25] = assay: Antioxidant activity against OH-radical-induced oxidative Escherichia coli pBR322 damage at 10 to 1000 ug/ml incubated for 1 hr in dark by agarose gel electrophoresis; type: nucleic-acid assay; outline: as §5
Nucleic Acid [26] = assay: Antioxidant activity against OH-radical-induced oxidative Escherichia coli pBR322 damage at 100 to 1000 ug/ml incubated for 1 hr in dark by agarose gel electrophoresis; type: nucleic-acid assay; outline: as §5
Nucleic Acid [27] = assay: Antioxidant activity against OH-radical-induced oxidative Escherichia coli pBR322 damage at 10 ug/ml incubated for 1 hr in dark by agarose gel electrophoresis; type: nucleic-acid assay; outline: as §5

Compound	Activity (Nucleic Acid [1])	Activity (Nucleic Acid [2])	Kb (Nucleic Acid [3]) [×10⁴ /M]	Kb (Nucleic Acid [4]) [×10⁴ /M]	Kb (Nucleic Acid [5]) [×10⁴ /M]	Kb (Nucleic Acid [6]) [×10⁴ /M]	zone of inhibition at 1000 µg/mL [13] [mm]	zone of inhibition at 1000 µg/mL (Klebsiella aerogenes [14]) [mm]	zone of inhibition at 1000 µg/mL (Salmonella typhi [15]) [mm]	zone of inhibition at 1000 µg/mL (Escherichia coli [16]) [mm]	zone of inhibition at 1000 µg/mL (Micrococcus luteus [17]) [mm]	zone of inhibition at 1000 µg/mL (Staphylococcus aureus [18]) [mm]	LC50 (Artemia) [µg/mL]	Activity (Nucleic Acid [21])	Activity (Nucleic Acid [22])	Activity (Nucleic Acid [23]) [%]	Activity (Nucleic Acid [24]) [%]	diameter of the inhibition zone (DIZ) [13]	diameter of the inhibition zone (DIZ) (Klebsiella aerogenes [14])	diameter of the inhibition zone (DIZ) (Salmonella typhi [15])	further results
NNC(=O)c1ccc(O)cc1O	Active	Active	2.02	1.24	3.13	1.31	18.2	15.3	24.6	25.1	18.2	13.4	419 (≈ 2490 µM)	20	37	29.2	26.1	–	–	–	MIC [7]: 800 µg/mL (≈ 4760 µM); MIC (Klebsiella aerogenes [8]): 800 µg/mL (≈ 4760 µM); MIC (Salmonella typhi [9]): 100 µg/mL (≈ 595 µM); MIC (Escherichia coli [10]): 100 µg/mL (≈ 595 µM); MIC (Micrococcus luteus [11]): 800 µg/mL (≈ 4760 µM); MIC (Staphylococcus aureus [12]): 200 µg/mL (≈ 1190 µM); Activity (Nucleic Acid [19]): Active; Activity (Nucleic Acid [20]): Toxic
C=CC1=C(C(=O)O)N2C(=O)[C@@H](NC(=O)/C(=N\OCC(=O)O)c3csc(N)n3)[C@H]2SC1 [CEFIXIME]	–	–	–	–	–	–	38.5	16.1	34.3	40.5	38.7	39.1	–	–	–	–	–	–	–	–	–
NNC(=O)c1ccncc1 [ISONIAZID]	Active	Active	1.6	1.42	2.03	1.6	–	–	–	–	–	–	1070 (≈ 7840 µM)	51	8	50.8	77.1	inactive	inactive	inactive	diameter of the inhibition zone (DIZ) (Escherichia coli [16]): inactive; diameter of the inhibition zone (DIZ) (Micrococcus luteus [17]): inactive; diameter of the inhibition zone (DIZ) (Staphylococcus aureus [18]): inactive; Activity (Nucleic Acid [25]): Active
NNC(=O)c1cnccn1 [PYRAZINE CARBOXYLIC ACID HYDRAZIDE]	Active	Active	1.6	1.1	1.7	1.21	–	–	–	–	–	–	313 (≈ 2260 µM)	44	51	75	33.3	inactive	inactive	inactive	diameter of the inhibition zone (DIZ) (Escherichia coli [16]): inactive; diameter of the inhibition zone (DIZ) (Micrococcus luteus [17]): inactive; diameter of the inhibition zone (DIZ) (Staphylococcus aureus [18]): inactive; Activity (Nucleic Acid [26]): Active; Activity (Nucleic Acid [27]): inactive
CC[C@H]1OC(=O)[C@H](C)[C@@H](O[C@H]2C[C@@](C)(OC)[C@@H](O)[C@H](C)O2)[C@H](C)[C@@H](O[C@@H]2O[C@H](C)C[C@H](N(C)C)[C@H]2O)[C@](C)(O)C[C@@H](C)/C(=N\OCOCCOC)[C@H](C)[C@@H](O)[C@]1(C)O [ROXITHROMYCIN]	–	–	–	–	–	–	18.2	31.2	27.9	18.1	30.2	32	–	–	–	–	–	–	–	–	–
